Active and inactive are the calls of the source. The rule behind the calls is not given here.
Legend:
MDA-MB-231 [1] = assay: Cell cycle arrest in human MDA-MB-231 cells assessed as accumulation at S-phase at 1 to 10 uM incubated for 16 hrs by flow cytometry; type: functional, cell-based
MDA-MB-231 [2] = assay: Cell cycle arrest in human MDA-MB-231 cells assessed as accumulation at G2 phase at 1 to 10 uM incubated for 16 hrs by flow cytometry; type: functional, cell-based
MDA-MB-231 [3] = assay: Cell cycle arrest in human MDA-MB-231 cells assessed as accumulation at G1 phase at 1 to 10 uM incubated for 16 hrs by flow cytometry; type: functional, cell-based
[4] = Stability of carbenium ionic form, pKR+ of the compound by spectrophotometric analysis; type: physicochemical
Outline: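 Calibration of molar absorbance at the 330 nm peak, made with the compound in 0.1 M acetic acid, where the alcohol is completely ionised. pKR+ derived from the absorbance relationship in eqn (1).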

dsDNA = assay: Binding affinity to 12-mer duplex oligonucleotide (unknown origin) assessed as melting temperature at 5 uM in sodium phosphate buffer at pH 7 by UV-VIS spectrophotometry (reference value: 52.8 degC); type: nucleic-acid assay
MDA-MB-231 [5] = assay: Antiproliferative activity against human MDA-MB-231 cells assessed as reduction in cell viability after 4 days by [3H]-thymidine incorporation assay; type: functional, cell-based
Outline: (§1)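 MDA-MB-231 and HCT116 cells (ATCC) seeded at 3000 cells/well on tissue-culture-treated plates as monolayers and incubated 3 days. Compound then added for four days. 3H-thymidine pulse of 0.04 µCi/well for 5 h before harvest. Proliferation read as 3H-thymidine incorporation into S-phase DNA. Mean % of untreated cells is reported; IC50 is the concentration giving 50% inhibition.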

MDA-MB-231 [6] = assay: Induction of DNA double strand breaks in human MDA-MB-231 cells assessed as gammaH2AX phosphorylation at 5 uM incubated for 16 hrs by flow cytometry (reference value: 6.1 +/-0.7%); type: functional
MDA-MB-231 [7] = assay: Induction of DNA double strand breaks in human MDA-MB-231 cells assessed as gammaH2AX phosphorylation at 10 uM incubated for 16 hrs by flow cytometry (reference value: 6.1 +/-0.7%); type: functional
Calf thymus DNA [8] = assay: Binding affinity to calf thymus DNA assessed as binding constant at 25 uM in sodium phosphate buffer solution at pH 7 by UV-Visible spectrophotometry; type: nucleic-acid assay; conditions: Bos taurus
MDA-MB-231 [9] = assay: Induction of DNA double strand breaks in human MDA-MB-231 cells assessed as gammaH2AX phosphorylation at 1 uM incubated for 16 hrs by flow cytometry (reference value: 6.1 +/-0.7%); type: functional
HCT-116 [10] = assay: Antiproliferative activity against human HCT116 cells cultured as 3D-spheroids assessed as reduction in cell viability after 4 days by [3H]-thymidine incorporation assay; type: functional, cell-based
Outline: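 HCT116 spheroids: 4000 cells/well seeded in ultra-low attachment plates, then centrifuged at 1000 × g for 10 min to start spheroid formation. After 3 days, compounds added for four days. 3H-thymidine (0.08 µCi/well) added 16 h before harvest. Inhibition read as thymidine incorporation relative to untreated cells. IC50 is the concentration giving 50% inhibition.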

MDA-MB-231 [11] = assay: Antiproliferative activity against human MDA-MB-231 cells assessed as cell viability at 10 uM after 4 days by [3H]-thymidine incorporation assay relative to control; type: functional; conditions: read-out: Activity; outline: as §1
HCT-116 [12] = assay: Antiproliferative activity against human HCT116 cells assessed as reduction in cell viability after 4 days by [3H]-thymidine incorporation assay; type: functional, cell-based; outline: as §1
HCT-116 [13] = assay: Antiproliferative activity against human HCT116 cells assessed as cell viability at 10 uM after 4 days by [3H]-thymidine incorporation assay relative to control; type: functional; conditions: read-out: Activity; outline: as §1
Calf thymus DNA [14] = assay: Binding affinity to calf thymus DNA assessed as binding constant at 1 uM incubated for 24 hrs by competitive dialysis technique; type: nucleic-acid assay; conditions: Bos taurus
MDA-MB-231 [15] = assay: Cell cycle arrest in human MDA-MB-231 cells assessed as accumulation at S-phase at 1 uM incubated for 16 hrs by flow cytometry; type: functional, cell-based
Outline: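 Cells seeded at 106 per well in 6-well plates, exposed to compound for 16 h, harvested, washed, blocked in 1% FCS/PBS. Stained with anti-γH2AX (phospho-Ser139, 1:500, 2 h, room temperature), then Alexa 488 anti-mouse Fab (1:400, 1 h, room temperature, dark). Counterstained with RNase (1 µg/mL) plus propidium iodide (10 µg/mL) for 30 min. Cell-cycle profiles read by flow cytometry.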

[16] = Dissociation constant, pKa of the compound; type: physicochemical
MDA-MB-231 [17] = assay: Antiproliferative activity against human MDA-MB-231 cells assessed as reduction in cell viability at 10 uM after 4 days by [3H]-thymidine incorporation assay relative to control; type: functional; outline: as §1
HCT-116 [18] = assay: Antiproliferative activity against human HCT116 cells assessed as reduction in cell viability at 10 uM after 4 days by [3H]-thymidine incorporation assay relative to control; type: functional; outline: as §1
Calf thymus DNA [19] = assay: Binding affinity to calf thymus DNA assessed as binding constant by emission titration analysis; type: nucleic-acid assay; conditions: Bos taurus

Row | Structure (SMILES) | pKR+ [4] | IC50 (MDA-MB-231 [5]) | Activity (MDA-MB-231 [6]) | Activity (MDA-MB-231 [7]) | Activity (MDA-MB-231 [9]) | IC50 (HCT-116 [10]) | IC50 (HCT-116 [12]) | inhibition (MDA-MB-231 [17]) | inhibition (HCT-116 [18]) | other results
1 | c1cc2oc3cccc4oc5cccc6oc(c1)c2[c+](c34)c65 | 9.1 | 0.449 µM | 57.5% | 43.6% | 8.8% | > 1 µM | 0.708 µM | – | – | Activity (MDA-MB-231 [1]): inactive; Activity (MDA-MB-231 [2]): Active; Activity (MDA-MB-231 [3]): Active; Tm (dsDNA): 57.3 °C; Kb (Calf thymus DNA [8]): 4.1 ×10⁴ /M; viability at 10 µM (MDA-MB-231 [11]): < 1%; viability at 10 µM (HCT-116 [13]): < 1%; Kb (Calf thymus DNA [14]): 4.1 ×10⁴ /M
2 | CC[C@@]1(O)C(=O)OCc2c1cc1n(c2=O)Cc2cc3ccccc3nc2-1 [CAMPTOTHECIN] | – | 0.0284 µM | – | – | 73.6% | – | 0.0085 µM | – | – | Activity (MDA-MB-231 [15]): Active
3 | c1cc2[nH]c3cccc4oc5cccc6oc(c1)c2[c+](c34)c65 | – | – | – | – | – | – | – | – | – | pKa [16]: 5.7; inhibition at 10 µM (MDA-MB-231 [17]): 12 to 25%; inhibition at 10 µM (HCT-116 [18]): 12 to 25%
4 | CCCn1c2cccc3oc4cccc5oc6cccc1c6[c+](c45)c32 | 14.5 | 0.0875 µM | 30.6% | 27.8% | 12.9% | 0.038 µM | 0.257 to 0.321 µM | Active | Active | Kb (Calf thymus DNA [19]): 8.1 ×10⁶ /M
5 | CCCCn1c2cccc3c2[c+]2c4c1cccc4n(CCCC)c1cccc(c12)n3CCCC.F[B-](F)(F)F | 23.7 | – | – | – | – | – | – | – | Active | –
6 | CCCn1c2cccc3oc4cccc5c4[c+](c32)c2c1cccc2n5CCC | 19.4 | 0.0775 µM | 1.3% | 2.4% | 13.6% | 0.021 µM | 0.106 to 0.111 µM | Active | Active | –
